# ChEMBL document CHEMBL4715780, “Biological evaluation of tetracationic compounds based on two 1,4-diazabicyclo[2.2.2]octane moieties connected by different linkers” (Bioorg Med Chem, 2016)
# Assays:
# Citrobacter freundii [1] = test: Antibacterial activity against Citrobacter freundii ATCC 8090 assessed as bacterial growth inhibition by CLSI protocol based serial microdilution method; assay type: functional
# Salmonella typhimurium [2] = test: Antibacterial activity against Salmonella enterica ATCC 14028 assessed as bacterial growth inhibition by CLSI protocol based serial microdilution method; assay type: functional, Salmonella enterica subsp. enterica serovar Typhimurium
# Salmonella typhimurium [3] = test: Antibacterial activity against Salmonella enterica ATCC 14028 assessed as concentration required to inhibit visible growth by CLSI protocol based serial microdilution method; assay type: functional, Salmonella enterica subsp. enterica serovar Typhimurium
# Pseudomonas aeruginosa [4] = test: Antibacterial activity against Pseudomonas aeruginosa ATCC 9027 assessed as concentration required to inhibit visible growth by CLSI protocol based serial microdilution method; assay type: functional
# Escherichia coli [5] = test: Antibacterial activity against Escherichia coli ATCC 25922 assessed as concentration required to inhibit visible growth by CLSI protocol based serial microdilution method; assay type: functional
# Candida albicans [6] = test: Antifungal activity against Candida albicans CEMTC 34 assessed as fungal growth inhibition by CLSI protocol based serial microdilution method; assay type: functional
# Outline: (§1)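 Candida albicans grown in Sabouraud dextrose broth with two-fold serial compound dilutions from water stocks; final inoculum about 5 × 10⁵ CFU/mL. Incubated at 37 °C with orbital shaking (580 rpm). MIC is the lowest concentration preventing growth, by absorbance at 595 nm. MFC is the lowest concentration with no visible growth. Duplicates in two separate experiments.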
# Proteus vulgaris [7] = test: Antibacterial activity against Proteus vulgaris ATCC 6380 assessed as concentration required to inhibit visible growth by CLSI protocol based serial microdilution method; assay type: functional
# [8] = Selectivity index, ratio of CC50 for MDCK cells to EC50 for Influenza A virus (A/Puerto Rico/8/34 (H1N1)) infected in MDCK cells; assay type: toxicity, cell-based; settings: dog, read-out: Ratio CC50/EC50
# Outline: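 Ratio of CC₅₀ to EC₅₀, both in MDCK cells, with cytotoxicity run in parallel with the antiviral assay. EC₅₀ is the concentration halving virus production (0.3 log₁₀ EID₅₀ titre drop). It was obtained after 1 h compound pre-incubation, infection, 48 h at 37 °C, and hemagglutination read-out with 1% chicken erythrocytes.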
# Pseudomonas aeruginosa [9] = test: Antibacterial activity against Pseudomonas aeruginosa ATCC 9027 assessed as bacterial growth inhibition by CLSI protocol based serial microdilution method; assay type: functional
# [10] = Cytotoxicity against MDCK cells assessed as cell death incubated for 48 hrs by MTT assay; assay type: cell-based, Canis lupus familiaris; settings: dog
# Proteus vulgaris [11] = test: Antibacterial activity against Proteus vulgaris ATCC 6380 assessed as bacterial growth inhibition by CLSI protocol based serial microdilution method; assay type: functional
# Enterococcus faecalis [12] = test: Antibacterial activity against Enterococcus faecalis ATCC 51299 assessed as bacterial growth inhibition by CLSI protocol based serial microdilution method; assay type: functional
# Candida albicans [13] = test: Antifungal activity against Candida albicans CEMTC 34 assessed as concentration required to inhibit visible growth by CLSI protocol based serial microdilution method; assay type: functional; outline: as §1
# Staphylococcus aureus [14] = test: Antibacterial activity against […] Staphylococcus aureus ATCC 25923 assessed as bacterial growth inhibition by CLSI protocol based serial microdilution method; assay type: functional
# Influenza A virus = test: Antiviral activity against Influenza A virus (A/Puerto Rico/8/34 (H1N1) infected in MDCK cells assessed as decrease in viral titer preincubated for 1 hr followed by viral infection and cultivated for 48 hrs followed by supernatant transferred to chicken erythrocyte for 1 hr followed by measuring ability to cause positive hemagglutination; assay type: functional, organism-based; settings: A/Puerto Rico/8/1934(H1N1)
# Outline: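 MDCK monolayers in MEM were pre-incubated with compound for 1 h at 37 °C, then infected with 10-fold virus dilutions (10⁻¹–10⁻⁶) and held 48 h at 37 °C, 5% CO₂. Supernatant was mixed with an equal volume of 1% chicken erythrocytes, 60 min at room temperature. Titre was taken from the highest dilution giving full agglutination (log₁₀ EID₅₀). Triplicate per concentration.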
# Enterococcus faecalis [15] = test: Antibacterial activity against Enterococcus faecalis ATCC 51299 assessed as concentration required to inhibit visible growth by CLSI protocol based serial microdilution method; assay type: functional
# Citrobacter freundii [16] = test: Antibacterial activity against Citrobacter freundii ATCC 8090 assessed as concentration required to inhibit visible growth by CLSI protocol based serial microdilution method; assay type: functional
# Staphylococcus aureus [17] = test: Antibacterial activity against […] Staphylococcus aureus ATCC 25923 assessed as concentration required to inhibit visible growth by CLSI protocol based serial microdilution method; assay type: functional
# Escherichia coli [18] = test: Antibacterial activity against Escherichia coli ATCC 25922 assessed as bacterial growth inhibition by CLSI protocol based serial microdilution method; assay type: functional
# [19] = Cytotoxicity against HEK293T cells assessed as reduction in cell viability measured after 24 hrs by MTT assay; assay type: cell-based, HEK-293T; settings: human
# Outline: (§2)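 HEK293T or MCF-7 cells in IMDM with 10% FBS, seeded at 20,000 per well and grown overnight. Compounds at […] in fresh medium for 24 h at 37 °C, 5% CO₂. MTT then added for 4 h, precipitate dissolved overnight in SDS-HCl, absorbance read at 570 nm. Viability expressed relative to untreated cells, giving CC₅₀. Duplicate wells, at least two independent repeats.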
# [20] = Cytotoxicity against human MCF7 cells assessed as reduction in cell viability measured after 24 hrs by MTT assay; assay type: cell-based; outline: as §2
# [21] = Selectivity index, ratio of CC50 for HEK293T cells assessed as reduction in cell viability measured after 24 hrs by MTT assay to MIC for Candida albicans CEMTC 34 assessed as bacterial growth inhibition by CLSI protocol based serial microdilution method; assay type: toxicity; settings: human, read-out: Selectivity Index
# Outline: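 SI = CC₅₀ (HEK293T) / MIC. HEK293T cells were seeded at 20,000/well overnight, then exposed to 10–250 µg/mL in IMDM with 10% FBS for 24 h. MTT was added for 4 h, solubilised with SDS-HCl, and read at 570 nm; duplicates, ≥2 independent runs. MIC came from two-fold dilutions in Sabouraud dextrose broth at ~5 × 10⁵ CFU/mL, 37 °C with shaking, read at 595 nm, in duplicate.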
SMILES,MIC (Citrobacter freundii [1]) [µg/mL],MIC (Salmonella typhimurium [2]) [µg/mL],MBC (Salmonella typhimurium [3]) [µg/mL],MBC (Pseudomonas aeruginosa [4]) [µg/mL],MBC (Escherichia coli [5]) [µg/mL],MIC (Candida albicans [6]) [µg/mL],MBC (Proteus vulgaris [7]) [µg/mL],selectivity ratio [8],MIC (Pseudomonas aeruginosa [9]) [µg/mL],CC50 at 48 h [10] [µg/mL],MIC (Proteus vulgaris [11]) [µg/mL],MIC (Enterococcus faecalis [12]) [µg/mL],MFC (Candida albicans [13]) [µg/mL],MIC (Staphylococcus aureus [14]) [µg/mL],EC50 (Influenza A virus) [µg/mL],MBC (Enterococcus faecalis [15]) [µg/mL],MBC (Citrobacter freundii [16]) [µg/mL],MBC (Staphylococcus aureus [17]) [µg/mL],MIC (Escherichia coli [18]) [µg/mL],other results
C#CCOCCCCCN(CC[N+]12CC[N+](CCCCCCCCCCCC)(CC1)CC2)CC[N+]12CC[N+](CCCCCCCCCCCC)(CC1)CC2.[Cl-].[Cl-].[Cl-].[Cl-],3.1,3.1,3.1,12.5,3.1,25,> 100,1,6.3,14.9,100,1.6,25,1.6,10,3.1,3.1,3.1,3.1,–
CCCCCCCCCCCC[N+]12CC[N+](CCNCC[N+]34CC[N+](CCCCCCCCCCCC)(CC3)CC4)(CC1)CC2.[Cl-].[Cl-].[Cl-].[Cl-],3.1,1.6,3.1,6.3,3.1,12.5,50,4,1.6,7.7,50,0.8,12.5,0.6,2.2,1.6,3.1,12,16,–
O=C(O)c1cn(C2CC2)c2cc(N3CCNCC3)c(F)cc2c1=O [CIPROFLOXACIN],–,–,–,–,–,–,–,–,–,–,–,–,–,–,–,–,–,–,–,CC50 at 24 h [19]: > 60 µg/mL; CC50 at 24 h [20]: 60 µg/mL
Clc1ccccc1C(c1ccccc1)(c1ccccc1)n1ccnc1 [CLOTRIMAZOLE],–,–,–,–,–,400,–,–,–,–,–,–,400,–,–,–,–,–,–,CC50 at 24 h [19]: 7 µg/mL; selectivity ratio at 24 h [21]: < 1; CC50 at 24 h [20]: 5 µg/mL
CCCCCCCCCCCC[N+]12CC[N+](CCCCCCCC[N+]34CC[N+](CCCCCCCCCCCC)(CC3)CC4)(CC1)CC2,3.1,3.1,6.3,6.3,3.1,6.3,> 100,2,3.1,4.5,100,1.6,12.5,0.6,2.2,1.6,6.3,1.6,1.6,–
CCOC(=O)C1=C[C@@H](OC(CC)CC)[C@H](NC(C)=O)[C@@H](N)C1 [OSELTAMIVIR],–,–,–,–,–,–,–,1000,–,300,–,–,–,–,0.3,–,–,–,–,–
CCCCCCCCCCCC[N+]12CC[N+](Cc3nnn(CCCCCN=[N+]=[N-])c3C[N+]34CC[N+](CCCCCCCCCCCC)(CC3)CC4)(CC1)CC2.[Cl-].[Cl-].[Cl-].[Cl-],1.6,1.6,3.1,6.3,3.1,12.5,> 100,3,3.1,12.9,50,1.6,12.5,1.6,4.2,1.6,3.1,3.1,1.6,–
CCCCCCCCCCCC[N+]12CC[N+](Cc3nnn(CCCCC(=O)OC)c3C[N+]34CC[N+](CCCCCCCCCCCC)(CC3)CC4)(CC1)CC2.[Cl-].[Cl-].[Cl-].[Cl-],1.6,3.1,3.1,12.5,3.1,6.3,> 100,< 2,6.3,20.6,100,1.6,12.5,1.6,> 11,3.1,3.1,3.1,3.1,–
CCCCCCCCCCCC[N+]12CC[N+](Cc3cccc(-c4ccccc4C[N+]45CC[N+](CCCCCCCCCCCC)(CC4)CC5)c3)(CC1)CC2,1.6,1.6,3.1,6.3,3.1,1.6,100,–,3.1,–,50,0.8,6.3,0.6,–,1.6,1.6,1.2,1.6,–
